Data as given in ChEMBL document CHEMBL1140587, “Investigation of the terminal P4 domain in a series of D-phenylglycinamide-based factor Xa inhibitors” (Bioorg Med Chem Lett, 2007).

System: Plasma
Experiment: Anticoagulant activity in human plasma assessed as concentration required to double prothrombin time
Format: functional

| Compound | Activity |
| --- | --- |
| O=C(N[C@@H](C(=O)N1CCC(CN2CCCCC2)CC1)c1ccccc1)c1ccc2cc[nH]c2c1 | 1.2 µM |
| Cc1c[nH]c2cc(C(=O)N[C@@H](C(=O)N3CCC(CN4CCCCC4)CC3)c3ccccc3)ccc12 | 1.5 µM |
| O=C(N[C@@H](C(=O)N1CCC(CN2CCCC2)CC1)c1ccccc1)c1ccc2cc[nH]c2c1 | 2.2 µM |
| O=C(N[C@@H](C(=O)N1CCC(CN2CCCCC2)CC1)c1ccccc1)c1ccc2c(Cl)c[nH]c2c1 | 1.1 µM |
| CCN(CC)CC1CCN(C(=O)[C@H](NC(=O)c2ccc3cc[nH]c3c2)c2ccccc2)CC1 | 2.3 µM |
| CN1CCC(C2CCN(C(=O)[C@H](NC(=O)c3ccc4cc[nH]c4c3)c3ccccc3)CC2)CC1 | 1.5 µM |
| O=C(N[C@@H](C(=O)N1CCC(CN2CCC[C@@H]2CO)CC1)c1ccccc1)c1ccc2cc[nH]c2c1 | 2.2 µM |

Biological target: Coagulation factor X (Homo sapiens) (UniProt P00742)
Experiment: Binding affinity to human factor10a

Sequence of Coagulation factor X (Homo sapiens) (P00742 41-179 limits assumed): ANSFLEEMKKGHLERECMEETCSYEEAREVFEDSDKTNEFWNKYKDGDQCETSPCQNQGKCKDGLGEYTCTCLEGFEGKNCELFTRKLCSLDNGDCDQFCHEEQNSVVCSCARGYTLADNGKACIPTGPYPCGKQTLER
Sequence of Coagulation factor X (Homo sapiens) (P00742 235-488 limits assumed): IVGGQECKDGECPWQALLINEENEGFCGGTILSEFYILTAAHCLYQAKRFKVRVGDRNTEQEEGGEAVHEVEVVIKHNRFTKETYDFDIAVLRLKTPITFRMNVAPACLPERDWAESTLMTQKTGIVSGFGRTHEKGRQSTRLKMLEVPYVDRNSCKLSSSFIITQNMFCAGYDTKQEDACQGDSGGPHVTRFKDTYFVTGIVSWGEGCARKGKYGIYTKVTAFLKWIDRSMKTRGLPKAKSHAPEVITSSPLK

| Compound | Kapp |
| --- | --- |
| CC(C)NCC1CCN(C(=O)[C@H](NC(=O)c2ccc3cc[nH]c3c2)c2ccccc2)CC1 | 7.8 10^6L/mol |
| CN1CCN(CC2CCN(C(=O)[C@H](NC(=O)c3ccc4cc[nH]c4c3)c3ccccc3)CC2)CC1 | 1.5 10^6L/mol |
| O=C(N[C@@H](C(=O)N1CCC(CN2CCC(CO)CC2)CC1)c1ccccc1)c1ccc2cc[nH]c2c1 | 0.7 10^6L/mol |
| O=C(N[C@@H](C(=O)N1CCC(CN2CCCCC2)CC1)c1ccccc1)c1ccc2cc[nH]c2c1 | 48 10^6L/mol |
| Cc1c[nH]c2cc(C(=O)N[C@@H](C(=O)N3CCC(CN4CCCCC4)CC3)c3ccccc3)ccc12 | 110 10^6L/mol |
| O=C(N[C@@H](C(=O)N1CCC(CN2CCCC2)CC1)c1ccccc1)c1ccc2cc[nH]c2c1 | 24 10^6L/mol |
| O=C(N[C@@H](C(=O)N1CCC(CN2CC[C@@H](O)C2)CC1)c1ccccc1)c1ccc2cc[nH]c2c1 | 4 10^6L/mol |
| O=C(N[C@@H](C(=O)N1CCC(CN2CCC(O)C2)CC1)c1ccccc1)c1ccc2cc[nH]c2c1 (stereo not given in full) | 5 10^6L/mol |
| O=C(N[C@@H](C(=O)N1CCC(CN2CCNCC2)CC1)c1ccccc1)c1ccc2cc[nH]c2c1 | 3.9 10^6L/mol |
| O=C(N[C@@H](C(=O)N1CCC(CN2CCCCC2)CC1)c1ccccc1)c1ccc2c(Cl)c[nH]c2c1 | 710 10^6L/mol |
| CCN(CC)CC1CCN(C(=O)[C@H](NC(=O)c2ccc3cc[nH]c3c2)c2ccccc2)CC1 | 28 10^6L/mol |
| O=C(N[C@@H](C(=O)N1CCC(CN2CCC(O)CC2)CC1)c1ccccc1)c1ccc2cc[nH]c2c1 | 10 10^6L/mol |
| CN1CCC(C2CCN(C(=O)[C@H](NC(=O)c3ccc4cc[nH]c4c3)c3ccccc3)CC2)CC1 | 450 10^6L/mol |
| O=C(N[C@@H](C(=O)N1CCC(CN2CCC[C@H]2CO)CC1)c1ccccc1)c1ccc2cc[nH]c2c1 | 9.7 10^6L/mol |
| O=C(N[C@@H](C(=O)N1CCC(CN2CCC[C@@H]2CO)CC1)c1ccccc1)c1ccc2cc[nH]c2c1 | 18 10^6L/mol |

System: not listed separately
Experiment: AUC(0 to 7 hrs) in rat plasma at 20 mg/kg, po
Format: ADME, organism-based
Set-up: time < 7 hr, dose 20 mg/kg, route oral
Outline: (§1)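 Fasted Fisher rats (n = 3) got one 20 mpk oral gavage, suspended in acacia or CMC/Tween 80. Citrated blood was taken at set times and spun to plasma. Drug level was read as anti-Xa equivalents: plasma at 37 °C for 15 min, S-2222 substrate, human fXa 0.4 U/ml, 405 nm kinetic over 10 min. Values came from triplicate spiked-plasma standards by four-parameter logistic fit; AUC by area algorithm.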

| Compound | AUC(0-t) at 7 h |
| --- | --- |
| O=C(N[C@@H](C(=O)N1CCC(CN2CCCCC2)CC1)c1ccccc1)c1ccc2cc[nH]c2c1 | 23000 ng·h/mL |
| Cc1c[nH]c2cc(C(=O)N[C@@H](C(=O)N3CCC(CN4CCCCC4)CC3)c3ccccc3)ccc12 | 14000 ng·h/mL |
| O=C(N[C@@H](C(=O)N1CCC(CN2CCCCC2)CC1)c1ccccc1)c1ccc2c(Cl)c[nH]c2c1 | 10000 ng·h/mL |
| CN1CCC(C2CCN(C(=O)[C@H](NC(=O)c3ccc4cc[nH]c4c3)c3ccccc3)CC2)CC1 | 19000 ng·h/mL |

System: not listed separately
Experiment: Cmax in rat plasma at 20 mg/kg, po
Format: ADME, organism-based
Set-up: dose 20 mg/kg, route oral
Outline: as §1

| Compound | Cmax |
| --- | --- |
| O=C(N[C@@H](C(=O)N1CCC(CN2CCCCC2)CC1)c1ccccc1)c1ccc2cc[nH]c2c1 | 4.7 µM |
| Cc1c[nH]c2cc(C(=O)N[C@@H](C(=O)N3CCC(CN4CCCCC4)CC3)c3ccccc3)ccc12 | 2.4 µM |
| O=C(N[C@@H](C(=O)N1CCC(CN2CCCCC2)CC1)c1ccccc1)c1ccc2c(Cl)c[nH]c2c1 | 1.7 µM |
| CN1CCC(C2CCN(C(=O)[C@H](NC(=O)c3ccc4cc[nH]c4c3)c3ccccc3)CC2)CC1 | 4 µM |
